Reference: ChEMBL document CHEMBL1128222, “Novel inhibitors for multidrug resistance: 1,3,5-triazacycloheptanes” (J Med Chem, 1995)

Legend:
P388/S [1] = assay: In vitro relative vinblastin uptake into P388/s (murine leukemia) cells following 10 uM treatment.; type: functional, Mus musculus
Summary of the method: (§1)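 10^6 P388/S or P388/ADR cells in 1 mL of 20 mM Hepes-buffered medium, pH 7.4. They are incubated with 4.6 kBq [3H]vinblastine with or without 10 μM compound (DMSO final 1%) at 37 °C for 30 min. Cells are then chilled, pelleted at 2 °C and washed twice in cold PBS. They are solubilized in NaOH and counted. The value is uptake relative to untreated cells.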

P388/ADR [2] = assay: In vitro relative vinblastin uptake into P388/ADR (murine leukemia/multidrug resistant) cells following 10 uM treatment.; type: functional, Mus musculus; summary of the method: as §1
Mus musculus [3] = assay: Evaluation of ILS percentage of mice upon oral administration on days 1-4 and 6-8 at a concentration of 40 mg/kg; type: functional
Summary of the method: (§2)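 Female CD2F1 mice, 5 per group, were inoculated i.p. with 1.0 × 10^6 P388/ADR cells on day 0. VBL was given by i.p. injection and/or the test agent orally on days 1-4 and 6-8. Read-out was survival days (average ± SD) and ILS (%) against the untreated group, with P < 0.05 by Student's t-test or a two-sample test with Welch's correction.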

Mus musculus [4] = assay: Evaluation of Survival of mice upon oral administration on days 1-4 and 6-8 at a concentration of 40 mg/kg; type: functional; summary of the method: as §2
P388/ADR [5] = assay: Evaluation of inhibitory activity against multidrug resistant P388 cells (P388/ADR) cells; type: functional, cell-based, Mus musculus
Summary of the method: (§3)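 P388/S and P388/ADR murine leukemia cells are maintained by weekly intraperitoneal passage in female CDF1 mice. For the assay they are seeded at 10^5 cells/mL in RPMI-1640 with 10% FCS, 20 μM β-mercaptoethanol and 100 μg/mL kanamycin. Vinblastine is given with or without modulator (0–5.0 μM; DMSO final 0.25%) for 48 h. Growth is read by MTT and vinblastine IC50 is reported.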

P388/S [6] = assay: (§4) Evaluation of inhibitory activity against drug sensitive P388 cells (P388/S) cells; type: functional, cell-based; conditions: Mus musculus; summary of the method: as §3
Mus musculus [7] = assay: In vivo evaluation for the inhibitory activity against drug sensitive P388 cells (P388/S) cells bearing mice at a concentration of 0.2 mg/kg
Mus musculus [8] = assay: Evaluation of ILS percentage of mice upon intraperitoneal injection of VBL at a concentration of 0.2 mg/kg; type: functional; conditions: ip; summary of the method: as §2
Mus musculus [9] = assay: Evaluation of Survival of mice upon intraperitoneal injection of VBL at a concentration of 0.2 mg/kg; type: functional; conditions: ip; summary of the method: as §2
Mus musculus [10] = assay: In vivo evaluation for the inhibitory activity against drug sensitive P388 cells (P388/S) cells bearing mice at dose 0.2 mg/kg; type: functional
Summary of the method: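 Mice were implanted with 1 × 10^6 P388/S cells on day 0 and given VBL by i.p. injection on days 1-4 and 6-8. Survival days (average ± SD) and ILS (%) were compared with the untreated group, with P < 0.05 by Student's t-test or Welch-corrected two-sample test.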

P388/S [11] = assay: as §4; type: functional, cell-based, Mus musculus; summary of the method: as §3

COc1ccc(CN2CCN(Cc3ccc(OC)c(OC)c3)C(SC)=NC2=O)cc1OC
Relative uptake (P388/S [1]): 1.04
Relative uptake (P388/ADR [2]): 1.14

CSC1=NC(=S)N(Cc2ccccc2)CCN1Cc1ccccc1
Relative uptake (P388/S [1]): 1.19
Relative uptake (P388/ADR [2]): 3.44

CSC1=NC(=O)N(Cc2ccc(Cl)cc2)CCN1Cc1ccc(Cl)cc1
Relative uptake (P388/S [1]): 1.28
ILS at 40 mg/kg (Mus musculus [3]): 4.2%
Relative uptake (P388/ADR [2]): 6.87
Survival days (Mus musculus [4]): 10

O=C1NC(=O)N(Cc2ccc(Cl)cc2)CCN1Cc1ccc(Cl)cc1
Relative uptake (P388/S [1]): 1.22
Relative uptake (P388/ADR [2]): 3.44

O=C1NC(=O)N(Cc2cccc(Cl)c2)CCN1Cc1cccc(Cl)c1
Relative uptake (P388/S [1]): 1.2
Relative uptake (P388/ADR [2]): 1.05

O=C1NC(=O)N(Cc2ccccc2)CCN1Cc1ccccc1
Relative uptake (P388/S [1]): 1.09
Relative uptake (P388/ADR [2]): 1.41

S=C1NC(=S)N(Cc2cccc(Cl)c2)CCN1Cc1cccc(Cl)c1
Relative uptake (P388/S [1]): 1.34
Relative uptake (P388/ADR [2]): 5.34

O=C1NC(=S)N(Cc2ccc(Cl)cc2)CCN1Cc1ccc(Cl)cc1
Relative uptake (P388/S [1]): 1.3
Relative uptake (P388/ADR [2]): 5.35

COc1ccc(CN2CCN(Cc3ccc(OC)c(OC)c3)C(=S)NC2=O)cc1OC
Relative uptake (P388/S [1]): 1.14
Relative uptake (P388/ADR [2]): 2.36

O=C1NC(=S)N(Cc2ccccc2)CCN1Cc1ccccc1
Relative uptake (P388/S [1]): 1.2
Relative uptake (P388/ADR [2]): 2.11

COc1cccc2c1C(=O)c1c(O)c3c(c(O)c1C2=O)C[C@@](O)(C(=O)CO)C[C@@H]3O[C@H]1C[C@H](N)[C@H](O)[C@H](C)O1 [DOXORUBICIN]
IC50 (P388/ADR [5]; Mus musculus, P388/ADR): 360 nM
IC50 (P388/S [6]): 19 nM

CO[C@@]12[C@H](COC(N)=O)C3=C(C(=O)C(C)=C(N)C3=O)N1C[C@@H]1N[C@@H]12 [MITOMYCIN]
IC50 (P388/ADR [5]; Mus musculus, P388/ADR): 535 nM
IC50 (P388/S [6]): 48 nM

COc1ccc(CCN(C)CCCC(C#N)(c2ccc(OC)c(OC)c2)C(C)C)cc1OC (centres undefined) [VERAPAMIL]
Relative uptake (P388/S [1]): 1.02
Relative uptake (P388/ADR [2]): 5.7

CC[C@]1(O)C[C@@H]2CN(CCc3c([nH]c4ccccc34)[C@@](C(=O)OC)(c3cc4c(cc3OC)N(C)[C@H]3[C@@](O)(C(=O)OC)[C@H](OC(C)=O)[C@]5(CC)C=CCN6CC[C@]43[C@@H]65)C2)C1 [VINBLASTINE]
Survival days (Mus musculus [7]): 15.5
ILS at 0.2 mg/kg (Mus musculus [8]): 89%
ILS at 0.2 mg/kg (Mus musculus [9]): 14.6%
Survival days (Mus musculus [10]): 15.5

CISPLATIN
IC50 (P388/S [11]): 48 nM
IC50 (P388/ADR [5]; p388/adr): 61 nM
